ChEMBL document CHEMBL1139646, “Sialyl Lewis(x) analogs based on a quinic acid scaffold as the fucose mimic” (Bioorg Med Chem Lett, 2005)
Activity calls are given as the source filed them. No cut-off for these calls is given here.

Experiments:
Format in all cases: cell-based
P-selectin [1] = molecular target: T1, P-selectin (Homo sapiens, UniProt P16109); assay: Inhibition of HL-60 cell adhesion to recombinant human Selectin P
T1 sequence (P16109 whole entry): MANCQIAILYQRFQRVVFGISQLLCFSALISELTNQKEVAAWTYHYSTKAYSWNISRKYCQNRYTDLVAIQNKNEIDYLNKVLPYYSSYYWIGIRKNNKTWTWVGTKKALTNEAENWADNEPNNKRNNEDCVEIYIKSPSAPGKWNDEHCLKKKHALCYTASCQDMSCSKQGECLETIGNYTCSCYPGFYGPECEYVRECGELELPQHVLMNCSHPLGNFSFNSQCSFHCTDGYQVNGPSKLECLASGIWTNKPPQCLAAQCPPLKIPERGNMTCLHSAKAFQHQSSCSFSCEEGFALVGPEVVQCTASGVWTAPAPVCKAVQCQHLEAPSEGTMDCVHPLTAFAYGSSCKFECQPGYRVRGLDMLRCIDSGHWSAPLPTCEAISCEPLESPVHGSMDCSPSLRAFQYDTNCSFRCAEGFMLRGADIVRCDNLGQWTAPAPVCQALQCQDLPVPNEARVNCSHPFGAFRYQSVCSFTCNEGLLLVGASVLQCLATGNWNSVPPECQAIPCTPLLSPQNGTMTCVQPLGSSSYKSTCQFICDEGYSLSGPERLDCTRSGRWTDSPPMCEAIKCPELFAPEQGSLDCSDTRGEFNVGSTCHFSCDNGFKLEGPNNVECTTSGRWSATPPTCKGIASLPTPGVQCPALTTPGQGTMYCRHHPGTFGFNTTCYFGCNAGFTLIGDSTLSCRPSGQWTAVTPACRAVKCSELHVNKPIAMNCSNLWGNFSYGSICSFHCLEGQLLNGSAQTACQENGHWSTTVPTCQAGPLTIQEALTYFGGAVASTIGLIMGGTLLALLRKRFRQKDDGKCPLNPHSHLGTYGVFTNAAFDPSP
Outline: (§1)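 Recombinant human E- or P-selectin was coated in DPBS at 3 µg/mL (150 ng per well) for 3 h and blocked 1 h with DPBS/1% BSA. Inhibitor, diluted from 10 mM DPBS stock into Hanks'/20 mM Hepes pH 7.2–7.4/0.2% glucose/1% BSA, was added with 10^5 HL-60 cells for 15 min at room temperature, then washed with CaCl2-containing buffer. Bound cells were lysed and myeloperoxidase was read with o-phenylenediamine/H2O2 for 1 h at A492. Percent inhibition is relative to the no-inhibitor control.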

E-selectin = molecular target: T2, E-selectin (Homo sapiens, UniProt P16581); assay: Inhibition of HL-60 cell adhesion to recombinant human Selectin E; outline: as §1
T2 sequence (P16581 whole entry): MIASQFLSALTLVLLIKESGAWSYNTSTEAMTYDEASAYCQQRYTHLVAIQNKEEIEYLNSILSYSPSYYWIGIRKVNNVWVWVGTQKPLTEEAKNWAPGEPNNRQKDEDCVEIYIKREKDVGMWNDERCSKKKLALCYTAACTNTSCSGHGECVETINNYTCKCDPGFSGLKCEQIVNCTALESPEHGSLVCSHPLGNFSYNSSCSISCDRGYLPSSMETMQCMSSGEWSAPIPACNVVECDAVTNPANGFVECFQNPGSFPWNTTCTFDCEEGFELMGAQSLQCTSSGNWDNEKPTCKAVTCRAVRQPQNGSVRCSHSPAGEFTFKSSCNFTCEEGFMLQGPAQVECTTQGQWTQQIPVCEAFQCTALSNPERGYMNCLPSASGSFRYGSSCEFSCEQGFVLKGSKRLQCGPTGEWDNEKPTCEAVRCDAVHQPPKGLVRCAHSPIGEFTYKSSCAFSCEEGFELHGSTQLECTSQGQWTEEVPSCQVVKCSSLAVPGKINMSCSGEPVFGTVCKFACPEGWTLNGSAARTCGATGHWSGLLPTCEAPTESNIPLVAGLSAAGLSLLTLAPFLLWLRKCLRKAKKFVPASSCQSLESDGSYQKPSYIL

[2] = molecular target: T3, E-selectin (Homo sapiens) (UniProt P16581); assay: Inhibition of HL-60 cell adhesion to recombinant human Selectin E at 50 mM; outline: as §1
T3 sequence (whole entry): T2 sequence (P16581 whole entry)

[3] = molecular target: T4, P-selectin (Homo sapiens) (UniProt P16109); assay: Inhibition of HL-60 cell adhesion to recombinant human Selectin P at 50 mM
T4 sequence (whole entry): T1 sequence (P16109 whole entry)

P-selectin [4] = molecular target: T1, P-selectin; assay: Inhibition of HL-60 cell adhesion to recombinant human Selectin P; Not active up to 100 mM; outline: as §1
[5] = molecular target: T3, E-selectin (Homo sapiens); assay: Inhibition of HL-60 cell adhesion to recombinant human Selectin E at 50 mM; Not active up to 100 mM; outline: as §1
[6] = molecular target: T4, P-selectin (Homo sapiens); assay: Inhibition of HL-60 cell adhesion to recombinant human Selectin P at 50 mM; Not active up to 100 mM; outline: as §1

IC50 (P-selectin [1]) | IC50 (E-selectin; read-out: IC50) | inhibition [2] | inhibition [3] | IC50 (E-selectin; hl-60) | IC50 (P-selectin [4]) | inhibition [5] | inhibition [6] | Structure (SMILES)
21 mM | > 50 mM | 43% | 86% | – | – | – | – | O=C(O)CC[C@H](NC(=O)[C@]1(O)C[C@@H](O)[C@@H](O)[C@H](O)C1)C(=O)O
> 50 mM | > 50 mM | 30% | 8% | – | – | – | – | C[C@H](NC(=O)[C@]1(O)C[C@@H](O)[C@@H](O)[C@H](O)C1)C(=O)O
40 mM | > 50 mM | 40% | 83% | – | – | – | – | O=C(O)CCCNC(=O)[C@]1(O)C[C@@H](O)[C@@H](O)[C@H](O)C1
19 mM | > 50 mM | 44% | 92% | – | – | – | – | CCC(C)[C@H](NC(=O)[C@]1(O)C[C@@H](O)[C@@H](O)[C@H](O)C1)C(=O)O (some centres not stated)
19.5 mM | > 50 mM | 46% | 88% | – | – | – | – | O=C(O)[C@H](CO)NC(=O)[C@]1(O)C[C@@H](O)[C@@H](O)[C@H](O)C1
> 50 mM | > 50 mM | 31% | 14% | – | – | – | – | O=C(O)CCCCCNC(=O)[C@]1(O)C[C@@H](O)[C@@H](O)[C@H](O)C1
– | – | – | – | Not Active | Not Active | inactive | inactive | O=C(O)[C@]1(O)C[C@@H](O)[C@@H](O)[C@H](O)C1 [QUINIC ACID]
> 50 mM | > 50 mM | 38% | 38% | – | – | – | – | O=C(O)CNC(=O)[C@]1(O)C[C@@H](O)[C@@H](O)[C@H](O)C1
